Measured values taken from ChEMBL document CHEMBL2346548, “Design, synthesis, and structure-activity relationship studies of tryptanthrins as antitubercular agents” (J Nat Prod, 2013).
≈ marks a conversion by molar mass, not a printed value.

Legend:
[1] = system: Mycobacterium tuberculosis; test: Antitubercular activity against Mycobacterium tuberculosis H37Rv incubated at 37 degC for 14 days in presence of 40% human serum by microplate alamar blue assay; format: functional; settings: 336 h
Method in brief: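 This is the MABA run in 7H9 broth containing 40% human serum. Compounds were 2-fold serially diluted, and wells were inoculated with H37Rv at 2 × 10⁵ CFU/mL. Incubation was at 37 °C for 14 days, then Alamar Blue was added. MIC was the lowest concentration preventing the blue-to-pink colour change.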

[2] = system: Mycobacterium tuberculosis; test: Antitubercular activity against Mycobacterium tuberculosis H37Rv incubated at 37 degC for 7 days by microplate alamar blue assay; format: functional; settings: for MIC: Mycobacterium tuberculosis, H37Rv, 168 h
Method in brief: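 Mtb H37Rv was grown in 7H9 broth with glycerol, Casitone, 10% OADC and 0.05% Tween 80 to OD600 0.4. Compounds were 2-fold serially diluted from DMSO stocks in 7H9, and wells were inoculated at 2 × 10⁵ CFU/mL. After 7 days at 37 °C, Alamar Blue was added and read after a further 24 h. MIC was the lowest concentration preventing the blue-to-pink change.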

Vero = test: Cytotoxicity against african green monkey Vero cells; format: cell-based, Chlorocebus sabaeus
[3] = system: Mycobacterium tuberculosis; test: Antitubercular activity against non-replicating Mycobacterium tuberculosis H37Rv incubated for 10 days by LORA method; format: functional; settings: 240 h
Method in brief: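 H37Rv carrying pFCA-luxAB was adapted to low oxygen by gradual self-depletion in a sealed, slowly stirred flask. It was then exposed to compounds for 10 days under anaerobic conditions. Cultures recovered for 28 h in ambient oxygen before n-decanal substrate was added and luminescence read. MIC was the lowest concentration giving a 90% reduction in luminescence versus untreated controls.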

[4] = Solubility in simulated intestinal fluid at pH 7.6 by HPLC method; format: physicochemical
Method in brief: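 Simulated intestinal fluid medium; each analogue 200 μM final in 2% DMSO, shaken 24 h at room temperature, then HPLC with photodiode array read at 230 nm; duplicate, means given.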

[5] = Permeability across apical to basolateral side in human Caco2 cells incubated for 1 hr at 37 degC by HPLC-MS/MS method; format: ADME, cell-based; settings: Caco-2
Method in brief: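 TC7 (Caco-2 subclone) monolayer; 10 μM compound in 1% DMSO in HBSS-MES pH 6.5 on apical donor side, basolateral receiver pH 7.4; shaken 1 h at 37 °C; receiver sampled, HPLC-MS/MS; duplicate means.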

[6] = Metabolic stability in human liver microsomes assessed as parent compound remaining at 1 uM incubated for 1 hr by HPLC-MS/MS method; format: ADME, Microsome; settings: read-out: Stability
Method in brief: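 Pooled mixed-gender human liver microsomes (0.3 mg/mL protein), 1 μM compound with NADP-regenerating system in phosphate buffer pH 7.4, 1 h at 37 °C; parent measured at start and end by HPLC-MS/MS; duplicate means.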

[7] = Permeability across basolateral to apical side in human Caco2 cells incubated for 1 hr at 37 degC by HPLC-MS/MS method; format: ADME, cell-based; settings: Caco-2
[8] = Solubility in simulated gastric fluid at pH 1.5 by HPLC method; format: physicochemical
Method in brief: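 Compound at 200 μM final in 2% DMSO in simulated gastric fluid, shaken 24 h at room temperature; HPLC-photodiode array detection at 230 nm; duplicate means.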

[9] = Efflux ratio in human Caco2 cells incubated for 1 hr at 37 degC by HPLC-MS/MS method; format: ADME, cell-based; settings: Caco-2
[10] = Aqueous solubility in PBS buffer at pH 7.4 by HPLC method; format: physicochemical; settings: PBS buffer, read-out: solubility
Method in brief: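 Compound at 200 μM final in 2% DMSO in PBS pH 7.4, shaken 24 h at room temperature; quantified by HPLC with photodiode array detection at 230 nm; duplicate, mean reported.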

[11] = Protein binding in human plasma at 10 uM incubated for 8 hrs at 37 degC by equilibrium dialysis method; format: ADME, cell-free; settings: read-out: PPB (converted)
Method in brief: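 Equilibrium dialysis: 10 μM compound in 1% DMSO in human plasma vs 0.05 M phosphate buffer pH 7.5 across 12–14 K cutoff membrane, at least 8 h at 37 °C; HPLC-photodiode detection at 230 nm; duplicate means.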

[12] = Chlorocebus sabaeus, Vero, read-out: IC50

SMILES | MIC [1] [µg/mL] | MIC [2] [µg/mL] | IC50 (Vero; [12]) [µg/mL] | MIC90 [3] [µg/mL] | also measured
O=C1c2ccc(N3CCCCC3)cc2-n2c1nc1ccncc1c2=O | > 32 | 16 (≈ 48.1 µM) | 20 (≈ 60.2 µM) | – | –
O=C1c2cc(OC(F)(F)F)ccc2-n2c1nc1ncccc1c2=O | 0.5 | 0.25 (≈ 0.75 µM) | 7.6 (≈ 22.8 µM) | 2.5 (≈ 7.5 µM) | –
O=C1c2ccc(N3CCNCC3)cc2-n2c1nc1ccncc1c2=O | > 4 | > 4 | 11 (≈ 33 µM) | – | –
O=C1c2cc(Cl)ccc2-n2c1nc1ccncc1c2=O | 0.25 | 0.25 (≈ 0.881 µM) | 8.5 (≈ 30 µM) | 0.68 (≈ 2.4 µM) | –
O=C1c2cc(Cl)ccc2-n2c1nc1ccc(F)cc1c2=O | 0.312 | 0.156 (≈ 0.519 µM) | 23.5 (≈ 78.2 µM) | > 50 | solubility [4]: 29.8 µM (≈ 8.96 µg/mL); Papp A→B at 1 h [5]: 2.2 ×10⁻⁶ cm/s; remaining at 1 h, 1 µM [6]: 63%; Papp B→A at 1 h [7]: 2.1 ×10⁻⁶ cm/s
O=C1C2=Nc3ccncc3CN2c2ccc(Cl)cc21 | – | 2 (≈ 7.42 µM) | 3.7 (≈ 13.7 µM) | 8.3 (≈ 30.8 µM) | –
O=C1c2cc(Br)ccc2-n2c1nc1ccccc1c2=O | 0.5 | 0.125 (≈ 0.382 µM) | 35 (≈ 107 µM) | > 50 | solubility [4]: 92.9 µM (≈ 30.4 µg/mL); Papp A→B at 1 h [5]: 23.8 ×10⁻⁶ cm/s; remaining at 1 h, 1 µM [6]: 59%; solubility [8]: 2.3 µM (≈ 0.752 µg/mL); efflux ratio at 1 h [9]: > 1; Papp B→A at 1 h [7]: 7.6 ×10⁻⁶ cm/s; solubility [10]: 2.6 µM (≈ 0.851 µg/mL)
O=C1C2=Nc3ccncc3CN2c2ccc(OC(F)(F)F)cc21 | – | 2 (≈ 6.26 µM) | 5.2 (≈ 16.3 µM) | 9 (≈ 28.2 µM) | –
O=C1C2=Nc3ncccc3CN2c2ccc(Cl)cc21 | – | 16 (≈ 59.3 µM) | > 10 | – | –
O=C1c2ccc(N3CCOCC3)cc2-n2c1nc1ccncc1c2=O | > 32 | 32 (≈ 95.7 µM) | > 20 | – | –
O=C1c2ccc(N3CCCCC3)cc2-n2c1nc1ncccc1c2=O | 16 | 4 (≈ 12 µM) | 81 (≈ 244 µM) | – | –
CCN(CCN(C)C)c1ccc2nc3n(c(=O)c2c1)-c1ccc(Cl)cc1C3=O | 16 | 16 (≈ 40.3 µM) | 32 (≈ 80.6 µM) | – | MBC90 [2]: 4 µg/mL (≈ 10.1 µM)
CC(C)(C)OC(=O)N1CCN(c2ccc3c(c2)-n2c(nc4ncccc4c2=O)C3=O)CC1 | – | – | – | – | IC50 (Vero; vero): ND(Insoluble)
O=C1c2cc(OC(F)(F)F)ccc2-n2c1nc1ccncc1c2=O | 0.5 | 0.063 (≈ 0.189 µM) | 5.7 (≈ 17.1 µM) | 0.64 (≈ 1.92 µM) | MBC90 [2]: 0.125 µg/mL (≈ 0.375 µM)
O=C1c2cc([N+](=O)[O-])ccc2-n2c1nc1ncccc1c2=O | 4 | 0.5 (≈ 1.7 µM) | < 0.2 | – | MBC90 [2]: 4 µg/mL (≈ 13.6 µM)
O=C1c2ccccc2-n2c1nc1ccncc1c2=O | 0.25 | 0.5 (≈ 2.01 µM) | 5.3 (≈ 21.3 µM) | 1.6 (≈ 6.42 µM) | –
O=C1c2cc(F)ccc2-n2c1nc1ncccc1c2=O | 2 | 1 (≈ 3.74 µM) | 0.3 (≈ 1.12 µM) | – | MBC90 [2]: 1 µg/mL (≈ 3.74 µM)
O=C1c2cc(F)ccc2-n2c1nc1ccccc1c2=O | 0.5 | 0.125 (≈ 0.47 µM) | > 50 | > 50 | solubility [4]: 18.8 µM (≈ 5.01 µg/mL); Papp A→B at 1 h [5]: 66.6 ×10⁻⁶ cm/s; remaining at 1 h, 1 µM [6]: 46%; solubility [8]: 8.5 µM (≈ 2.26 µg/mL); efflux ratio at 1 h [9]: > 1; Papp B→A at 1 h [7]: 29.9 ×10⁻⁶ cm/s; solubility [10]: 4.9 µM (≈ 1.3 µg/mL)
O=C1C2=Nc3ccccc3CN2c2ccccc21 | 2 | 1 (≈ 4.27 µM) | 42 (≈ 179 µM) | 20 (≈ 85.4 µM) | –
O=C1c2ccc(N3CCNCC3)cc2-n2c1nc1ccccc1c2=O | > 2 | 0.5 (≈ 1.5 µM) | > 2 | – | MBC90 [2]: >2 µg/mL
O=C1c2cc([N+](=O)[O-])ccc2-n2c1nc1ccccc1c2=O | 0.5 | 0.032 (≈ 0.109 µM) | 28 (≈ 95.5 µM) | 2.4 (≈ 8.18 µM) | solubility [4]: 152 µM (≈ 44.5 µg/mL); remaining at 1 h, 1 µM [6]: 33%; MBC90 [2]: 0.25 µg/mL (≈ 0.853 µM); solubility [8]: 5.1 µM (≈ 1.5 µg/mL); fraction unbound at 8 h, 10 µM [11]: 0.031; solubility [10]: 64.3 µM (≈ 18.9 µg/mL)
O=C1c2ccc(N3CCOCC3)cc2-n2c1nc1ncccc1c2=O | – | – | – | – | IC50 (Vero; vero): ND(Insoluble)
